The source of these data is ChEMBL document CHEMBL3414571, “The discovery of macrocyclic XIAP antagonists from a DNA-programmed chemistry library, and their optimization to give lead compounds with in vivo antitumor activity” (J Med Chem, 2015).

Broadly, the IC50 is the midpoint of a concentration-inhibition curve. As usually defined, the half-life is the time in which the quantity being followed falls by half. As a reminder, the MRT is the average time that molecules of a dose stay in the body.

Data set [1] is described as follows: Inhibition of XIAP BIR2 (124 to 240 residues) C202A/C213G mutant (unknown origin) incubated for 60 mins by biotinylated SMAC peptide Alpha-screen assay. On the set-up: species or system Homo sapiens. In general terms: Alpha assays give light when donor and acceptor beads are brought close together.
A short description of data set [2]: Half life in Balb/C mouse at 1 mg/kg, iv administered as single dose by LC-MS/MS method. Format: ADME, organism-based. Set-up: dose 1 mg/kg, route intravenous. To be noted: in vivo. The gist of the method: (§1)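 Mice received one intravenous dose, and parent compound levels in blood were monitored over time. Plasma pharmacokinetic parameters were derived from these concentration–time profiles.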

In data set [3] the test system is Mus musculus. Nature of the data set: Toxicity in human MDA-MB-231 cells xenografted athymic (nu+/nu+) Balb/C mouse assessed as mouse morbidity at 5 to 50 mg/kg, ip dosed every 3 days for total of 5 administrations. It is filed as organism-based. Set-up: dose 5-50 mg/kg, route intraperitoneal. The settings on record: in vivo, 72 h. A digest of the protocol: (§2)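 Nude mice carrying subcutaneous MDA-MB-231 tumors staged to 100−150 mm3 were dosed intraperitoneally q3d × 5. Morbidity and body weight loss were monitored throughout the dosing regimen.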
In general terms: In xenograft studies the graft and the host belong to different species.

The nature of data set [4]: Antitumor activity against human A875 cells xenografted in athymic (nu+/nu+) Balb/C mouse assessed as tumor growth inhibition at 50 mg/kg, ip dosed every 3 days for total of 5 administrations. The settings on record: 72 h, route intraperitoneal, read-out: TGI. Format: functional. A digest of the protocol:
(§3)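 Tumor fragments or cells were implanted subcutaneously in athymic nude mice. Once tumors were staged to 100−150 mm3, mice were dosed intraperitoneally every 3 days for 5 doses (q3d × 5).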

Data set [5] has as its system MDA-MB-231. Nature of the data set: Antiproliferative activity against human MDA-MB-231 cells assessed as inhibition of cell proliferation after 72 hrs by MTS assay. Format: functional, cell-based. The settings on record: MDA-MB-231, 72 h. A general note: Tetrazolium assays rely on reduction of a dye to a coloured formazan, in cell work by metabolically active cells.

Data set [6] in a line: Volume of distribution at steady state in Balb/C mouse at 1 mg/kg, iv administered as single dose by LC-MS/MS method. It is filed as ADME, organism-based. On the set-up: dose 1 mg/kg, route intravenous. To be noted: in vivo, read-out: Vdss. The gist of the method: as §1
Data set [7] relates to Mus musculus. Kind of data set: AUClast in Balb/C mouse at 1 mg/kg, iv administered as single dose by LC-MS/MS method. It is filed as ADME, organism-based, Plasma. On the set-up: time 0 - last, dose 1 mg/kg, route intravenous. To be noted: in vivo. The gist of the method:
as §1

In data set [8] the test system is Mus musculus. Nature of the data set: Toxicity in human MDA-MB-231 cells xenografted athymic (nu+/nu+) Balb/C mouse assessed as weight loss at 5 to 50 mg/kg, ip dosed every 3 days for total of 5 administrations. It is filed as organism-based. On the set-up: dose 5-50 mg/kg, route intraperitoneal. To be noted: in vivo, 72 h. The gist of the method:
as §2

Data set [9] deals with MDA-MB-231. Nature of the data set: Antitumor activity against human MDA-MB-231 cells xenografted in athymic (nu+/nu+) Balb/C mouse assessed as tumor growth inhibition at 5 mg/kg, ip dosed every 3 days for total of 5 administrations. On the set-up: dose 5 mg/kg. It is filed as functional, organism-based. A digest of the protocol:
as §3

Data set [10] is described as follows: Antiproliferative activity against human A875 cells assessed as inhibition of cell proliferation after 72 hrs by MTS assay. It is filed as functional, cell-based. To be noted: A875, 72 h.
For a further data set, the system named is A549. Nature of the data set: Antiproliferative activity against human A549 cells assessed as inhibition of cell proliferation after 72 hrs by MTS assay. It is filed as functional, cell-based. To be noted: A549, 72 h.
For another data set, the system named is A875. Nature of the data set: Antitumor activity against human A875 cells xenografted in athymic (nu+/nu+) Balb/C mouse assessed as tumor growth inhibition at 50 mg/kg, ip dosed every 3 days for total of 5 administrations and measured on day 12 after last dose. On the set-up: dose 50 mg/kg. It is filed as functional, organism-based. The gist of the method:
as §3

The test system of data set [11] is MDA-MB-231. Nature of the data set: Antitumor activity against human MDA-MB-231 cells xenografted in athymic (nu+/nu+) Balb/C mouse assessed as tumor growth inhibition at 50 mg/kg, ip dosed every 3 days for total of 5 administrations. Format: functional. To be noted: MDA-MB-231, ip, 72 h, route intraperitoneal, read-out: TGI. The gist of the method: as §3
A short description of data set [12]: Mean residence time in Balb/C mouse at 1 mg/kg, iv administered as single dose by LC-MS/MS method. Format: ADME, organism-based. Set-up: dose 1 mg/kg, route intravenous. The settings on record: in vivo. The gist of the method: as §1
The subject of data set [13] is MDA-MB-231. Kind of data set: Antitumor activity against human MDA-MB-231 cells xenografted in athymic (nu+/nu+) Balb/C mouse assessed as tumor growth inhibition at 20 mg/kg, ip dosed every 3 days for total of 5 administrations. Format: functional, organism-based. Set-up: dose 20 mg/kg. The gist of the method:
as §3

Structures are written as SMILES. The source made the active and inactive calls. No cut-off for these calls is given here. Bounds are passed on as bounds.

In the case of `CN[C@@H](C)C(=O)N[C@H](C(=O)N1C[C@@H]2C[C@H]1C(=O)N[C@@H](Cc1ccc3ccccc3c1)C(=O)N[C@H](C(=O)O)Cc1ccc(cc1)OCc1cn(nn1)[C@H]1C[C@@H](C(=O)N[C@@H](Cc3ccc4ccccc4c3)C(=O)N[C@H](C(=O)O)Cc3ccc(cc3)OCc3cn2nn3)N(C(=O)[C@@H](NC(=O)[C@H](C)NC)C(C)(C)C)C1)C(C)(C)C`, the IC50 in data set [1] was 97 nM; in the data set with MDA-MB-231 [5], 26 nM; in data set [10], 77 nM; in the data set on A549, over 25000 nM. In addition, in data set [2], the half-life was 51 min. The Activity entry with Mus musculus [3] and with Mus musculus [8] was “Non-toxic” throughout. Moreover, the inhibition in vivo at 50 mg/kg in [4] was 148%; in the data set on MDA-MB-231 [11] it was 78%. Further, the Vd in data set [6] was determined as 0.34 L/kg. This compound also showed an AUClast in the data set on Mus musculus [7] of 1550 ng·h/mL. In addition, the TGI entry with MDA-MB-231 [9] and with MDA-MB-231 [13] was “inactive” throughout. Also, in the data set on A875, the TGI entry was “Active”. For the same compound, the MRT in data set [12] was determined as 47.4 min.
